# XiGFP reactiv: activators of X-chromosome reactivation in mouse fibroblasts | XiGFP mouse fibroblasts, % GFP-positive cells imaging, 3 d; cells co-treated with 5-aza-dC sensitizer; scaled so ellipticine positive control = 100% | activation, % at 7.58 µM | 0.055% of 360,000 active;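 active = mean normalized replicate activation at least 10% and every replicate at or above 10%; inconclusive = only one of the two criteria met; inactive = mean below 10% and not all replicates reach 10%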;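 note: 0% = median of on-plate neutral control wells and 100% = ellipticine 6 µM median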
#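 System: XiGFP fibroblasts, SV40-immortalized. Medium: DMEM plus 5-aza-dC sensitizer. Doses: single point. Timing: 3 d treatment, 15 min room-temperature fixation. Control set: ellipticine 6 µM.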
# SR-BI DiI inh: blocks mouse SR-BI lipid uptake from DiI-HDL | 0.96% of 320,000 active | AID 488896 | inhibition, % at 12.5 µM | Q61009 | ldlA[mSR-BI] CHO cells, DiI-HDL uptake fluorescence, 3 h;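 active = mean replicate inhibition of at least 70% and a set share of replicates each scoring 70 or more; inconclusive = meets just one of the two criteria; inactive = fails both criteria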;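 note: 0% = median of neutral control wells and 100% = median of positive control wells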
# Target sequence (Q61009 whole entry, looked up): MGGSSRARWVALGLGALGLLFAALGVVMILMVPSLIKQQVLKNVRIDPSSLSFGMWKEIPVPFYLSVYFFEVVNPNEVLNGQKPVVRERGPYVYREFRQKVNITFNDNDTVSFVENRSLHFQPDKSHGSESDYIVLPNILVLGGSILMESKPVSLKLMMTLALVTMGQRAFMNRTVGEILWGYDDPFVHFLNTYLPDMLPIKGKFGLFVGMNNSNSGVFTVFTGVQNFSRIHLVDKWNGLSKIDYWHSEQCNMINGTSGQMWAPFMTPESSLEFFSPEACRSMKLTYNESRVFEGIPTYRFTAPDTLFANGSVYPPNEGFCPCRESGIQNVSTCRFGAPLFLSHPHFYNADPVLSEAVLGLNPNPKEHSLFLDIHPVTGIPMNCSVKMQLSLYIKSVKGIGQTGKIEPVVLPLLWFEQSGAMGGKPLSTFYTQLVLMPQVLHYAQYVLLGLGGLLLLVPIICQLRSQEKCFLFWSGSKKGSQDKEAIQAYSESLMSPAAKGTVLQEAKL
# dFosB act: mouse delta FosB homodimer activation | activation, % at 25 µM | purified delta FosB, TAMRA-CDK5 oligo fluorescence polarization; percent of positive-control signal above neutral wells | 0.99% of 340,000 active | AID 493131 | P13346;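 active = mean activation above about 17%, with every replicate also reaching it, limit read from the data, passing the limit was not always enough; inconclusive = only one of the two conditions met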
# PvdQ inh: P. aeruginosa PvdQ acylase inhibition. purified PvdQ acylase, fluorescence plate reader. inhibition, % at 10 µM. 0.063% of 340,000 active; in the data active = inhibition above about 30%, passing the limit was not always enough; inconclusive = no clear call, values can overlap the other calls;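 note: 0% = vehicle neutral wells and 100% = reference inhibitor wells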
# SR-BI uptake up: activators of SR-BI mediated HDL lipid uptake; activation, % at 12.5 µM; CHO ldlA[mSR-BI] cells, DiI-HDL uptake fluorescence, 3 h; 100 = double the neutral-control signal; 0.096% of 320,000 active;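 active = mean replicate activation of at least 60% and every replicate at or above 60%; inconclusive = mean or all-replicate condition met, but not both; inactive = mean below 60% and not all replicates reaching 60%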;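 note: 0% = median plate neutral-control signal and 100% = twice that signal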
#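 Material: SR-BI-overexpressing, LDLR-lacking CHO cells | Dosing: Single compound concentration, delivered by pin transfer | Probe or stimulus: Labelled HDL, 10 µg/mL | Signal: Bottom-read cell fluorescence after medium removal, ex 550/em 595 nm | Schedule: 3 h, 37 °C | Evaluation: HDL uptake via cellular fluorescence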
# Ecoli rRNA inh: inhibitors of bacterial rRNA selective over humanized ribosomes; E. coli WT GFP vs humanized-ribosome RFP mutants, fluorescence, 24 h; active compounds read low; DMSO median 0, no signal -100; GFP signal change (wild-type ribosome), % (no concentration beside the values); 1.6% of 350,000 active; AID 720706;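 active = significant combined selectivity score with lowered wild-type GFP, culture density cut under 30%, mutant RFP and density less affected; inactive = any of these conditions unmet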
# * marks the source's active call; other numbers are inactive results; ? = inconclusive; nt = no result given. Hits are enriched below; roughly 2.6% of the tested compounds scored in any of these assays.
SMILES,XiGFP reactiv,SR-BI DiI inh,dFosB act,PvdQ inh,SR-BI uptake up,Ecoli rRNA inh
CCOCCN1CCN(C2c3ccccc3CSc3ccccc32)CC1 (configuration not stated),0.0,-8.8,-5.0,5.0,8.8,-24.7*
CSc1sc(-c2ccnc(SCCS(C)(=O)=O)n2)c(-c2ccccc2)c1C#N,0.3,51.0,-9.2,-9.1,-51.1,15.9
O=C(COC(=O)COc1cccc(Br)c1)Nc1c(Cl)cccc1Cl,0.3,-373.6,?,-2.8,373.6*,3.2
Cc1cc(N2C(=O)C(O)=C(C(=O)c3cc4ccccc4o3)C2c2ccc(Cl)cc2)no1 (configuration not stated),0.0,-10.9,-11.3,-5.6,10.9,-24.2*
COc1ccc(CN(C)C[C@@H]2OCCCC[C@H](C)Oc3ccc(NS(=O)(=O)c4ccccc4)cc3C(=O)N([C@H](C)CO)C[C@H]2C)cc1,0.2,nt,nt,nt,nt,7.2
COc1cc(OC)cc(-c2cc3ccc(OC)cc3cn2)c1,0.6,90.3*,-5.1,-10.8,-90.3,-46.6
Cn1nc(C(F)(F)F)c(-c2ccc(Br)cc2)c1NC(=O)c1cccnc1,0.0,16.8,-6.2,-7.4,-16.8,-44.3*
COc1ccccc1C(=O)NCCC(=O)NCCCSc1ccccc1,0.0,6.3,-1.4,-15.4,-6.3,-5.5
COCC(=O)N[C@H]1CC[C@@H](CC(=O)NCc2ccccc2OC)O[C@H]1CO,0.0,nt,nt,nt,nt,2.4
COc1ccc(CCNC(=O)c2cc(CC(C)C)on2)cc1OC,0.0,5.8,-9.4,-14.3,-5.8,-2.1
CCC(=O)Nc1sc(Cc2ccc3c(c2)OCO3)c(C)c1C(N)=O,0.0,nt,-5.6,-9.7,nt,-26.3*
O=C(NCC[C@@H]1CC[C@@H](NS(=O)(=O)c2cccc(F)c2)[C@@H](CO)O1)C1CC1,2.0,nt,nt,nt,nt,-0.8
Cc1[nH]c2ccc(-c3n[nH]c(=S)n3C)cc2c1C,nt,8.2,-3.0,1.1,-8.2,-15.8*
CC(=O)Nc1ccc(NC(=O)c2cc(-c3ccccc3)nc3ccccc23)cc1,0.1,75.2*,6.4,-5.0,-75.2,-0.4
O=C(COC(=O)CCNS(=O)(=O)c1cccs1)Nc1cc(C(F)(F)F)ccc1Cl,0.0,-7.9,-14.5,-0.6,7.9,-9.8
Cc1ccc(NC(=S)Nc2ccc3cn[nH]c3c2)c(C)c1,0.2,-16.3,-4.6,6.9,16.3,-26.0*
O=CC1=C(c2ccccc2)Oc2ccccc2O1,0.0,2.7,-16.9,81.6*,-2.7,6.2
Cc1cc(N2C(=O)C(O)=C(C(=O)c3ccc(C)o3)C2c2cccc(Cl)c2)no1 (configuration not stated),-0.1,nt,nt,nt,nt,-13.9
COC(=O)[C@@H]1[C@@H](CO)[C@@H]2Cn3c(ccc(C4=CCCC4)c3=O)[C@@H]2N1C(=O)C1CC1,0.0,nt,nt,nt,nt,0.1
O=C(O)c1ccc(N/N=C/c2cn(Cc3ccc(F)cc3)c3ccccc23)cc1,0.0,1.9,-12.0,10.5,-1.9,-34.2*
CCOC(=O)c1ccc(NS(=O)(=O)c2cc3c4c(c2)CCN4C(=O)CC3)cc1,-0.5,-1.5,-3.8,-12.7,1.5,3.8
O=c1ccc2[n+]([O-])c3ccc(O)cc3oc-2c1,1.5,-17.9,39.7*,0.8,17.9,6.9
O=[N+]([O-])c1ccc2nc(NN=Cc3ccc(O)cc3)sc2c1,0.4,51.1,12.6,5.1,-51.1,-11.8*
CC(C)c1ccc(NC(=S)Nc2ccc3cn[nH]c3c2)cc1,0.0,12.5,-5.2,-12.4,-12.5,-46.3*
CCCc1nc2ccccc2n1Cc1ccccc1OC,-0.1,-1.5,2.8,-10.9,1.5,-45.5*
SMILES,XiGFP reactiv,SR-BI DiI inh,dFosB act,PvdQ inh,SR-BI uptake up,Ecoli rRNA inh
O=C(CNC(=O)C(c1ccccc1)c1ccccc1)N/N=C/c1ccc(O)cc1O,0.2,nt,-4.9,-1.3,nt,-19.9*
COc1cccc(/C=N/NC(=O)c2[nH]nc3c2CCc2ccccc2-3)c1,0.5,nt,nt,nt,nt,-37.1*
CC(C)NC(=O)N1CC[C@H]2[C@@H]1c1cc(C#Cc3cccnc3)ccc1N(C)[C@H]2CO,0.0,nt,nt,nt,nt,-1.1
CN1CCN(C(=O)c2cc(-c3cccc(Cl)c3)on2)CC1,nt,-17.7,-4.0,-7.6,17.7,nt
Cc1cccc(C)c1NC(=O)C1c2ccccc2OCC(=O)N1Cc1ccc2c(c1)OCO2 (configuration not stated),-0.1,nt,nt,nt,nt,-22.5*
Cc1ccsc1C(=O)OCc1nc2ccsc2c(=O)[nH]1,-0.1,-12.8,-1.2,-0.4,12.8,-9.3
C(=C\c1ccccc1)/CN1CCN(Cc2ccc3c(c2)OCO3)CC1,0.0,10.7,0.1,-7.4,-10.7,5.4
O=C1C(Oc2ccccc2)C(c2cccs2)N1Cc1ccc2c(c1)OCO2 (configuration not stated),nt,17.6,-0.3,-6.0,-17.6,nt
CN(c1ccc(C(=O)Nc2ccc3c(c2)n(C)c(=O)n3C)cc1)S(C)(=O)=O,0.2,6.6,0.3,-6.0,-6.6,13.2
C/C(=N\Nc1ccc([N+](=O)[O-])cc1)c1cccc(N)c1,nt,-3.4,0.4,-4.2,3.4,-27.0
CN(C)C(=O)N1CCN(C(=O)N2CCOCC2)CC1,nt,-75.4,-11.5,1.9,75.4*,nt
CC(=O)N(CCC(Cc1ccccc1)c1ccc2c(c1)OCO2)Cc1ccccc1F (configuration not stated),nt,-12.3,-5.4,-7.0,12.3,nt
Cc1ccc(S(=O)(=O)NCCC(=O)N2CCN(S(=O)(=O)c3ccccc3)CC2)cc1C,0.0,-3.6,-4.8,-2.5,3.6,-2.6
CCN1C(=O)/C(=C\c2ccncc2)SC1=S,0.1,-2.2,-3.7,-2.6,2.2,7.2
COc1ccc(S(=O)(=O)N(C)CC(=O)N2CCN(C)CC2)cc1Cl,0.5,-20.9,3.2,-8.5,20.9,4.9
C[C@H](NC(=O)Cc1cccc2ccccc12)C(=O)N1CCCN(C)CC1,-0.2,-14.3,-0.9,-7.3,14.3,15.2
C/C(=N\NC(=O)c1cc(-c2cccnc2)nc2ccccc12)c1ccccc1O,0.2,106.7*,-15.8,-11.7,-106.6,7.1
CCNC(=S)N/N=C/c1cc(C)ccc1C,0.1,13.4,-2.3,-4.7,-13.4,2.7
CNC(=S)NC1CC2CCCC(C1)N2Cc1ccccc1OC (configuration not stated),0.1,-17.4,6.4,9.2,17.4,-16.6*
CC1(C)c2ccccc2C(=O)c2ccccc21,0.1,19.0,8.3,-7.7,-19.0,-22.0*
CCCNC(=O)[C@H]1[C@H](CO)[C@H]2Cn3c(ccc(C4=CCCC4)c3=O)[C@H]2N1C(=O)c1cnccn1,0.0,nt,nt,nt,nt,0.6
